# Assay results taken from ChEMBL document CHEMBL5678799 (Biochem J, 2009).
# Active and inactive are the calls of the source. The rule behind the calls is not given here.
# Experiments:
# [1] = target: Maternal embryonic leucine zipper kinase (Homo sapiens) (UniProt Q14680); assay: Inhibition of recombinant human N-terminal GST/C-terminal His6-tagged MELK (2 to 651 residues) expressed in Escherichia coli assessed as remaining activity at 10 uM using KKLNRTLSFAEPG as substrate incubated for 30 mins in presence of [gamma-33P]ATP by filter binding method relative to control
# How it was run: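 Incubation was 30 min at room temperature (21 °C) under conditions linear with time and enzyme amount. Activity is reported as percent of control lacking compound, triplicate mean ± S.D.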
# [2] = species on record: Homo sapiens; assay: Inhibition of choline kinase (unknown origin) assessed as remaining activity at 1 uM using choline as substrate incubated for 30 mins in presence of ATP by Kinase Glo assay relative to control
# How it was run: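 Choline kinase assayed with 1 mM choline, 1 μM ATP in 25 mM glycine/NaOH pH 8.5, 67 mM KCl, 5 mM MgCl2, 1 mM DTT, 30 min at room temperature. Stopped with Kinase-Glo Plus, luminescence read after 10 min. Activity relative to control, triplicate.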
# [3] = system: MEF; assay: Induction of cell cycle arrest in MEF cells assessed as accumulation at S phase at 3 uM incubated for 1 to 3 days by propidium iodide staining based flow cytometric analysis (reference value: 61.5 +/- 0.78%); assay type: toxicity; details: mouse, time 1-3 day
# [4] = target: Mitogen-activated protein kinase; ERK1/ERK2 (Homo sapiens) (UniProt P27361+P28482); assay: Inhibition of ERK1/2 in serum starved/PMA-stimulated HEK293 cells assessed as reduction in RSK activity at 1 uM using crosstide as substrate incubated for 30 mins in presence of [32P]-ATP by liquid-scintillation counting method; assay type: cell-based
# [5] = target: MAP kinase-activated protein kinase 5 (Homo sapiens) (UniProt Q8IW41); assay: Inhibition of recombinant human His6-tagged PRAK (1 to 471 residues) expressed in baculovirus infected Sf21 cells assessed as remaining activity at 1 uM using phosphorylase b peptide as substrate incubated for 30 mins in presence of [gamma-33P]ATP by filter binding method relative to control
# How it was run: (§1)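 Robotic radiometric panel assay, 30 min at room temperature (21 °C), with 10 mM magnesium acetate. […] Compound at 1 or 10 µM. Residual activity expressed relative to compound-free control; triplicate average ± S.D.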
# [6] = system: MEF; assay: Inhibition of mTORC2 in MEF cells assessed as reduction in NDRG1 phosphorylation incubated ay 1 uM for 30 mins by immunoblot analysis; assay type: cell-based; details: Mus musculus
# How it was run: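 Cells (MEFs, wild-type or knockout, or HeLa) kept in 10% serum, then exposed 30 min to inhibitor or vehicle at the stated level. Washed twice in ice-cold PBS and lysed in Tris lysis buffer with CHAPS, phosphatase and protease inhibitors. Lysates cleared at 18000 g and immunoblotted with phospho-specific antibodies and ECL detection. Blots are representative of three experiments.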
# [7] = target: Protein kinase C zeta type (Homo sapiens) (UniProt Q05513); assay: Inhibition of recombinant human N-terminal His6-tagged PKCzeta (2 to 592 residues) expressed in baculovirus infected Sf21 cells assessed as remaining activity at 1 uM using ERMRPRKRQGSVRRV as substrate incubated for 30 mins in presence of [gamma-33P]ATP by filter binding method relative to control
# [8] = target: Ribosomal protein S6 kinase alpha-5 (Homo sapiens) (UniProt O75582); assay: Inhibition of recombinant human His6-tagged MSK1 (2 to 802 residues) expressed in baculovirus infected Sf21 cells assessed as remaining activity at 1 uM using GRPRTSSFAEGKK as substrate incubated for 30 mins in presence of [gamma-33P]ATP by filter binding method relative to control; how it was run: as §1
# [9] = target: Serine/threonine-protein kinase PAK 6 (Homo sapiens) (UniProt Q9NQU5); assay: Inhibition of recombinant human N-terminal GST-tagged PAK6 (2 to 681 residues) expressed in Escherichia coli assessed as remaining activity at 10 uM using RRRLSFAEPG as substrate incubated for 30 mins in presence of [gamma-33P]ATP by filter binding method relative to control
# How it was run: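 Panel assays were run for 30 min at 21 °C, within the linear range for time and enzyme. […] Results are percent activity remaining relative to compound-free control, averaged from triplicate ± S.D.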
# [10] = target: mTORC1 (Homo sapiens) (UniProt P42345+Q8N122+Q9BVC4); details: HEK293, dose 30-1000 nM, time 30.0 min
# [11] = target: T1, mTORC2 (Homo sapiens) (UniProt P42345+Q6R327+Q9BVC4+Q9BPZ7); details: HEK293, dose 30-1000 nM, time 30.0 min
# [12] = target: 3-phosphoinositide-dependent protein kinase 1 (Homo sapiens) (UniProt O15530); assay: Inhibition of recombinant human His6-tagged PDK1 (52 to 556 residues) expressed in baculovirus infected Sf21 cells assessed as remaining activity at 1 uM using PDKtide as substrate incubated for 30 mins in presence of [gamma-33P]ATP by filter binding method relative to control; how it was run: as §1
# [13] = target: MAP/microtubule affinity-regulating kinase 3 (Homo sapiens) (UniProt P27448); assay: Inhibition of recombinant human N-terminal His6-tagged MARK3 (2 to 729 residues) expressed in baculovirus infected Sf21 cells assessed as remaining activity at 10 uM using CHKtide as substrate incubated for 30 mins in presence of [gamma-33P]ATP by filter binding method relative to control
# [14] = target: Homeodomain-interacting protein kinase 2 (Homo sapiens) (UniProt Q9H2X6); assay: Inhibition of recombinant human N-terminal GST-tagged HIPK2 (165 to 564 residues) expressed in Escherichia coli assessed as remaining activity at 1 uM using MBP as substrate incubated for 30 mins in presence of [gamma-33P]ATP by filter binding method relative to control
# How it was run: (§2)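 Radiometric kinase panel run robotically at room temperature (21 °C) for 30 min, linear in time and enzyme. […] Activity is expressed as percent of control without compound, from triplicate determinations ± S.D.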
# [15] = target: Serine/threonine-protein kinase pim-2 (Homo sapiens) (UniProt Q9P1W9); assay: Inhibition of recombinant human N-terminal GST-tagged PIM2 (2 to 334 residues) expressed in Escherichia coli assessed as remaining activity at 10 uM using RSRHSSYPAGT as substrate incubated for 30 mins in presence of [gamma-33P]ATP by filter binding method relative to control; how it was run: as §2
# [16] = target: Myosin light chain kinase (Homo sapiens) (UniProt Q32MK0); assay: Inhibition of MLCK (unknown origin) assessed as remaining activity at 10 uM relative to control
# How it was run: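 Profiling-centre panel assay performed robotically at 21 °C for 30 min, linear with time and enzyme. […] Values are percent of compound-free control activity, the mean of triplicates ± S.D.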
# [17] = target: T1, mTORC2 (Homo sapiens); details: HEK293, dose 30-1000 nM, time 30.0 min; remark: listed apart in the source
# [18] = system: MEF; assay: Induction of cell cycle arrest in MEF cells assessed as accumulation at G2 phase at 3 uM incubated for 1 to 3 days by propidium iodide staining based flow cytometric analysis (reference value: 15.4 +/- 2.04%); assay type: toxicity; details: mouse, time 1-3 day
# MAP kinase-activated protein kinase 5 (Homo sapiens), sequence (Q8IW41 whole entry, the tested form may be a part): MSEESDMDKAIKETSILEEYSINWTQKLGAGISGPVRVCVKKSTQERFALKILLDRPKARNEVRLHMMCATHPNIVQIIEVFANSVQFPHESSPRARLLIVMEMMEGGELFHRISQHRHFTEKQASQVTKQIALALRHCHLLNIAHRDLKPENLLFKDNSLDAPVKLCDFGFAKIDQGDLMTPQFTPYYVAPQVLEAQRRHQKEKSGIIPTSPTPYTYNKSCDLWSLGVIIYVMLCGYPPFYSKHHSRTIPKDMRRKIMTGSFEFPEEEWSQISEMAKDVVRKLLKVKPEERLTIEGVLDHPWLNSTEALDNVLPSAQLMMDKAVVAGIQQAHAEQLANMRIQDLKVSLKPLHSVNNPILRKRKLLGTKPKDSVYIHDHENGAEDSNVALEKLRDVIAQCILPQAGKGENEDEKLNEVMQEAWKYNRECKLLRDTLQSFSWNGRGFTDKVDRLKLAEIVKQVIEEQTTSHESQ
# Myosin light chain kinase (Homo sapiens), sequence (Q32MK0 whole entry): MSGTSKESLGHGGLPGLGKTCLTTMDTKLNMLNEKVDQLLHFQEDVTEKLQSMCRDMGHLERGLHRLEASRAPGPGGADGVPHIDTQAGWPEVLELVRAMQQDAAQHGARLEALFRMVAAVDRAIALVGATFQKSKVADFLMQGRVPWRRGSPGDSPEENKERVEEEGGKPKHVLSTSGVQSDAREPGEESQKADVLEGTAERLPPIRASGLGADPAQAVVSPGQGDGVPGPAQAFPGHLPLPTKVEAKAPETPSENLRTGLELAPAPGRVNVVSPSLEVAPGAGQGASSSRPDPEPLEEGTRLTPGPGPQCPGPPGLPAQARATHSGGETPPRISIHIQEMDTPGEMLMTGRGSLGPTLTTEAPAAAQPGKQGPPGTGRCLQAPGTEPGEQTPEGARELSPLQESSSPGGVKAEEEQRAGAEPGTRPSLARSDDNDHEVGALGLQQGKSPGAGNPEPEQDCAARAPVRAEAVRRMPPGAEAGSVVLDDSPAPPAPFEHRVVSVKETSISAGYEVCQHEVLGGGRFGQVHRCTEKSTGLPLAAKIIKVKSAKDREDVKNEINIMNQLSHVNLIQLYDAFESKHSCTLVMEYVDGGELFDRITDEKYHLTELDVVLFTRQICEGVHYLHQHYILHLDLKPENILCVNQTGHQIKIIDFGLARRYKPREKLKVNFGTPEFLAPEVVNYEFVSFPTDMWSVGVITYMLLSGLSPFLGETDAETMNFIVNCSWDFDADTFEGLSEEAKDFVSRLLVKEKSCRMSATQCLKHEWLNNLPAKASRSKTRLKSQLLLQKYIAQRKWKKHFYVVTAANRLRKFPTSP
# Ribosomal protein S6 kinase alpha-5 (Homo sapiens), sequence (O75582 whole entry, looked up, the tested form may be a part): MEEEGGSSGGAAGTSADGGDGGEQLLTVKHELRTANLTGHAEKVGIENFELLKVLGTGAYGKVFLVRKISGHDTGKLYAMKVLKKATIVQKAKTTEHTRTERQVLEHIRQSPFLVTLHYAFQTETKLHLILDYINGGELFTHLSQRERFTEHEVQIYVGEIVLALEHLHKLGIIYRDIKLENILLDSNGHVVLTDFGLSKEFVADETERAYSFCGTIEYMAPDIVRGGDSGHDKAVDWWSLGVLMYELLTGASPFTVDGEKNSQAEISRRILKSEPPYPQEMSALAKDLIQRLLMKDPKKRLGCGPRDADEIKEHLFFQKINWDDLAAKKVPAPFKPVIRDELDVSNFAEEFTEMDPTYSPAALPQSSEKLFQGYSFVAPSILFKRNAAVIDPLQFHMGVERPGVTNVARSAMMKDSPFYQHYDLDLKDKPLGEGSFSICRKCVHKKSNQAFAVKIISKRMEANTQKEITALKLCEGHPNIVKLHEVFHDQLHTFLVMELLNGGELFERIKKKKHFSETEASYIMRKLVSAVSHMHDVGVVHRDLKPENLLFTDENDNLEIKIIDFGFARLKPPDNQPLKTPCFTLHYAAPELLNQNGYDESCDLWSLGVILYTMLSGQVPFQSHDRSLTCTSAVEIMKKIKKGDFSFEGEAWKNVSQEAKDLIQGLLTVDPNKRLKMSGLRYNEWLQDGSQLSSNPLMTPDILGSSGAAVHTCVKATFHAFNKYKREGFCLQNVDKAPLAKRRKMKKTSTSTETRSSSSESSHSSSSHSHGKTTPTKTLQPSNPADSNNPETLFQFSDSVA
# Homeodomain-interacting protein kinase 2 (Homo sapiens), sequence (Q9H2X6 whole entry, looked up, the tested form may be a part): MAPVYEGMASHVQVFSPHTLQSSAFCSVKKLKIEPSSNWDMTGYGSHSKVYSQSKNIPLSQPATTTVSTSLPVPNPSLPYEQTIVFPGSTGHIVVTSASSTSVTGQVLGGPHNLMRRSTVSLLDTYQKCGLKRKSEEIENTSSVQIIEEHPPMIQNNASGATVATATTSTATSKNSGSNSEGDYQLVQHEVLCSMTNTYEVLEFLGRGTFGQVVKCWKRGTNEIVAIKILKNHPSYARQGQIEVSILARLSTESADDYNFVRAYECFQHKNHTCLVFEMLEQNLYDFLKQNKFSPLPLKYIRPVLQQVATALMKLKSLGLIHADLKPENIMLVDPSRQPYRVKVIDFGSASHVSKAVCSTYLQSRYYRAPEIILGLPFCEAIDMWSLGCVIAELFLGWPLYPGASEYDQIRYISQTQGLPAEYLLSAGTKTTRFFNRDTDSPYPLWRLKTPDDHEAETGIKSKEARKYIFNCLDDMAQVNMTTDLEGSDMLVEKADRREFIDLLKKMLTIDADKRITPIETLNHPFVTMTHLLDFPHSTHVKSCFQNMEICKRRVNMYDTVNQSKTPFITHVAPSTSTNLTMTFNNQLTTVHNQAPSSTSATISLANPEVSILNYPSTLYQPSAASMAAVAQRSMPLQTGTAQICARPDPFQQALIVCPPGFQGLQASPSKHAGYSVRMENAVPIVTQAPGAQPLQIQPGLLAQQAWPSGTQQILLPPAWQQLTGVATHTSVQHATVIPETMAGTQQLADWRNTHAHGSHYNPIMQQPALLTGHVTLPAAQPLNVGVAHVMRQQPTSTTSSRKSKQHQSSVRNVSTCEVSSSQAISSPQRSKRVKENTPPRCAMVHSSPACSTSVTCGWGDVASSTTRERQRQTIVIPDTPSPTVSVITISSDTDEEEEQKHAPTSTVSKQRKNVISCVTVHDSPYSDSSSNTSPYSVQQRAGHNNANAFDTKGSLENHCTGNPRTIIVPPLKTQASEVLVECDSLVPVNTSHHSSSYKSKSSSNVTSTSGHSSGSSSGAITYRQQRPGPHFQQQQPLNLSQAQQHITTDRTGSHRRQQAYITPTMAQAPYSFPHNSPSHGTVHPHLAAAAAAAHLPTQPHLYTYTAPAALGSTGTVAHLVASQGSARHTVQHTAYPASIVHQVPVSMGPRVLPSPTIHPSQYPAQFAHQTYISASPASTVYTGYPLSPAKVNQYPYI
# Protein kinase C zeta type (Homo sapiens), sequence (Q05513 whole entry, the tested form may be a part): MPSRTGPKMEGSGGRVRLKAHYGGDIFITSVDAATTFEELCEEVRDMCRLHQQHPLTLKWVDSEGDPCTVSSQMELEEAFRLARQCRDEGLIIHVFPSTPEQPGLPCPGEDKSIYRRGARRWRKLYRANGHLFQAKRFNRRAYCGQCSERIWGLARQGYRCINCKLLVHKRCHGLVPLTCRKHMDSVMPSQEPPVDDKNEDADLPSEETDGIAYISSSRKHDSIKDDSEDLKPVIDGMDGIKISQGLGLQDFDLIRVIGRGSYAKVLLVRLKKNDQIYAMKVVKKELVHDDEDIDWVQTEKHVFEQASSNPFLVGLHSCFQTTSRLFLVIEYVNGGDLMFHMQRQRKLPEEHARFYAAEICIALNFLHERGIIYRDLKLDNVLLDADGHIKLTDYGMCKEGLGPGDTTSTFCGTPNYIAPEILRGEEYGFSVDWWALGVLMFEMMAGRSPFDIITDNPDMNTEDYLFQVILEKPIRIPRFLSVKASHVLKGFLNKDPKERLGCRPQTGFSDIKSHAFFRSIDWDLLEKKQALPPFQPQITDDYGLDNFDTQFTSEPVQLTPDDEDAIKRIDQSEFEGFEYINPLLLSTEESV
# Serine/threonine-protein kinase PAK 6 (Homo sapiens), sequence (Q9NQU5 whole entry, looked up, the tested form may be a part): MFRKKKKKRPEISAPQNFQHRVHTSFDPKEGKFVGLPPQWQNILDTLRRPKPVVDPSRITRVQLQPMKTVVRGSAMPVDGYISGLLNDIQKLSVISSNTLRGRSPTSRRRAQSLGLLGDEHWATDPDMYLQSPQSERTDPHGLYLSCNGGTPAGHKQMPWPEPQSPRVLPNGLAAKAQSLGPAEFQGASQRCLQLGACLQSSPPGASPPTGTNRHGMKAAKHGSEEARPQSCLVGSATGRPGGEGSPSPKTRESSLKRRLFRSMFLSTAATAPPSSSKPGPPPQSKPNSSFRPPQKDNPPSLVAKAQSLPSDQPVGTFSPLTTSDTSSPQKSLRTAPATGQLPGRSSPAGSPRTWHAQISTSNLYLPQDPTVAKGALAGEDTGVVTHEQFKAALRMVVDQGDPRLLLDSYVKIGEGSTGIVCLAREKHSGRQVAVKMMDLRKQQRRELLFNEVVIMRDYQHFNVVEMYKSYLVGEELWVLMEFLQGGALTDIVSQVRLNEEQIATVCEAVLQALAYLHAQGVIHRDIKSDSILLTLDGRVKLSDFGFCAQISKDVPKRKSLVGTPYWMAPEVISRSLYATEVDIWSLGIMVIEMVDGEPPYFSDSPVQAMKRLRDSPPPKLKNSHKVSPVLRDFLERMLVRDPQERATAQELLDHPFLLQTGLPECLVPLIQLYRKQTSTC
# Serine/threonine-protein kinase pim-2 (Homo sapiens), sequence (Q9P1W9 whole entry, looked up, the tested form may be a part): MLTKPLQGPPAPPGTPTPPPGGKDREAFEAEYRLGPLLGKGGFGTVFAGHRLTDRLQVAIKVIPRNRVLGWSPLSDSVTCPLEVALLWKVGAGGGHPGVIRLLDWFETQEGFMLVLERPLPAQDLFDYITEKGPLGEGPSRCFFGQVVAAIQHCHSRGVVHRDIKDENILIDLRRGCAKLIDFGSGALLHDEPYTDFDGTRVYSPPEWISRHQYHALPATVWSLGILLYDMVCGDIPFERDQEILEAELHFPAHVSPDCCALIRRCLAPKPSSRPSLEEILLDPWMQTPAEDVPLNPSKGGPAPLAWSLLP
compound,measurement,setting,value
COc1ccc(-c2ccc3c(N4CCOCC4)nc(N4C[C@@H](C)O[C@@H](C)C4)nc3n2)cc1CO [Ku-0063794],Activity,[1],72%
same,Activity,[2],102%
same,Activity,[3],46.9%
same,inhibition,[4],inactive
same,Activity,[5],67%
same,inhibition,[6],Active
same,Activity,[7],87%
same,Activity,[8],101%
same,Activity,[9],100%
same,inhibition,[10],Dose-Dependent Effect
same,inhibition,[11],Dose-Dependent Effect
same,Activity,[12],89%
same,Activity,[13],93%
same,Activity,[14],89%
same,Activity,[15],78%
same,Activity,[16],104%
same,inhibition,[17],Dose-Dependent Effect
same,Activity,[18],9.4%
